Laboratory results: paper PMC4233149 (Clinical cancer research : an official journal of the …, 2014)
Values joined by “and” are separate entries in the source; they are usually repeats but may differ in a detail not shown here. Equal entries are not always repeated.

What was measured:
[1] = alternate days (QOD), previously established; cited from earlier work
[2] = test system: pSer473 AKT; test: PD biomarker in paired tumor biopsies; assay type: in vivo, human
In short: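 Paired tumor biopsies were taken before and on treatment (oral QW or 60mg QOD). pSer473 AKT was quantified by MSD electrochemiluminescence assay validated to Good Clinical Practice standards. Levels were expressed as percent of each patient's baseline.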

[3] = Phase I safety and tolerability, alternate day; assay type: in vivo, human; settings: 60mg QOD
In short: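 Patients took 60mg tablets fasted, QOD in 28-day cycles, in expansion cohorts (CRPC, ovarian, MRI). Safety was checked at baseline, cycle 1 days 1, 2, 7, 15, 21, 27 and 28, weekly in cycle 2, then monthly. Glucose was monitored. Serum C-peptide and whole-blood HbA1c were measured at baseline and monthly. AEs were graded by CTCAE v3.0.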

[4] = test system: pSer9 GSK3β; test: PD biomarker in platelet-rich plasma; assay type: in vivo, human; settings: PRP; for mean pSer9 GSK3β signal, % of baseline levels: 200mg QW, n=11
[5] = observed in the earlier QOD dose-escalation study; cited from earlier work
[6] = test system: pSer473 AKT; test: PD biomarker in platelet-rich plasma; assay type: in vivo, human; settings: PRP
[7] = test system: pSer473 AKT; settings: cited from earlier work
[8] = Solubility; assay type: physicochemical; settings: across physiological pH ranges
[9] = Plasma pharmacokinetics, QOD schedule; assay type: in vivo, human; settings: 60mg QOD
[10] = test system: advanced solid tumors; test: Tumor response; assay type: in vivo, human
In short: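 Radiological disease status was assessed by RECIST 1.1 at baseline and every 8 weeks during oral weekly dosing.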

[11] = test system: advanced solid tumors; test: Multiparametric functional MRI; assay type: in vivo, human; settings: 60mg QOD, one patient with ADC response
In short: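 Oral dosing at 60mg QOD to fasted patients in 28-day cycles. Imaging on a 1.5T MR system used DCE-MRI, DWI, 1H-MRS and ISW-MRI. Median Ktrans, ADC, tCho/water ratio and R2* were analysed. Four scans per patient: two pre-treatment (reproducibility cohort), then cycle 1 day 7±1 and day 21±4.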

For NC1(c2ccc(-c3nc4ccn5c(=O)[nH]nc5c4cc3-c3ccccc3)cc2)CCC1 [MK-2206], the “maximum tolerated dose (MTD)” value [1] is given as 60 mg, the “pSer473 AKT levels, % of baseline levels (range)” value ([2]; 60mg QOD, 3 patients) is given as 45.3-56.2% and the “mean pSer473 AKT levels, % of baseline levels” value ([2]; 60mg QOD, 3 patients, p=0.004) is given as 50.1%. The “pSer473 AKT signal, % of baseline levels (range)” value ([2]; 200mg QW, 5 patients) was 37.5-60.3%, the “pSer473 AKT signal, % of baseline levels” value ([2]; 200mg QW, 5 patients, p=0.0003) was 50.0% and the “C-peptide level increase during first cycle (range)” value [3] was 2.7% to 495.5. For the same molecule, the “time for DLTs to resolve to baseline levels after drug interruption” value [3] was 1-2 weeks, the “end of cycle 1 HbA1c values” ([3]; 2 patients with baseline levels ≤6.5%) was 7.3% and 8.3% and the “patients with increased C-peptide levels during first cycle” value ([3]; 23/27) was 85.2%. The “patients with HbA1c levels of ≤6.5% at baseline and end of cycle 1” value ([3]; 25/29) was 86.2%, the “elevated blood glucose levels, patients” value ([3]; 27/38) was 71.1% and the tolerability ([3]; 38 patients) was “generally well tolerated”. The “G3 hyperglycemia, patients” value ([3]; following first cycle, 1/38) was 2.6%, the “G1-2 hyperglycemia, patients” value ([3]; following first cycle, 3/38) was 7.9% and the “time of maximum suppression of pSer9 GSK3β post-MK-2206” value ([4]; 60mg QOD) was 6 h. For the same molecule, the “mean pSer9 GSK3β levels, % of baseline levels” value (shortened to “mean pSer9 GSK3β levels, %”) ([4]; 60mg QOD, 3h) was 76.8%, the “mean pSer9 GSK3β levels, %” value ([4]; 60mg QOD, 6h) was 67.5% and the “mean pSer9 GSK3β levels, %” value ([4]; 60mg QOD, 24h) was 102.9%. For the same molecule, the “mean pSer9 GSK3β signal, % of baseline levels” value (from here on “mean pSer9 GSK3β signal, %”) ([4]; 24h) was 65.0%, the “mean pSer9 GSK3β signal, %” value ([4]; 48h) was 82.3% and the “mean pSer9 GSK3β signal, %” value ([4]; 96h) was 91.4%. For the same molecule, the “mean pSer9 GSK3β signal, %” value ([4]; 168h) was 117.2%, the half-life [5] was 60 to 80 h and the “overall mean decrease of pSer473 AKT levels” value ([6]; 60mg QOD) was 55.3%. The “time of maximum inhibition of pSer473 AKT post-MK-2206” value ([6]; 60mg QOD) was 6 h, the “mean pSer473 AKT signal, % of baseline levels” value (“mean pSer473 AKT signal, %” for short) ([6]; 60mg QOD, 3h, 29 patients) was 36.3% and the “mean pSer473 AKT signal, %” value ([6]; 60mg QOD, 6h, 29 patients) was 27.9%. The “mean pSer473 AKT signal, %” value ([6]; 60mg QOD, 24h, 29 patients) was 44.0%, the “mean pSer473 AKT signal, %” value ([6]; 60mg QOD, 48h, 29 patients) was 70.6% and the “mean pSer473 AKT levels, % of baseline levels” value ([6]; 60mg QOD, 48h, one outlier removed (28 patients), p=0.0004) was 60.1%. The “time of maximal suppression of pSer473 AKT and its substrate pSer9 GSK3β” value ([6]; 150mg QW, breast cancer patient) was 24 h, the “mean pSer473 AKT signal, %” value ([6]; 200mg QW, 24h, n=11) was 19.8% and the “mean pSer473 AKT signal, %” value ([6]; 200mg QW, 48h, n=11) was 30.6%. The “mean pSer473 AKT signal, %” value ([6]; 200mg QW, 96h, n=11) was 51.7%, the “mean pSer473 AKT signal, %” value ([6]; 200mg QW, 168h, n=11) was 97.4% and the “duration of initial suppression of pSer473 AKT phosphorylation signal” value ([6]; QW MTD) was “at least 96 h”. For the same molecule, the “concentration required for 70% inhibition of pSer473 AKT in whole blood” value ([7]; level identified in preclinical models as associated with antitumor activity) was 57 nmol/L, the “prespecified PK target for 70% inhibition of pAKT” value ([7]; plasma concentration target) was 56.8 nM and the solubility [8] was “relatively low solubility”. For the same molecule, the “accumulation ratio AUClast day:AUCfirst day” value [9] was 3.3, the “reduction in RECIST measurements of target lesions” value ([10]; 150mg QW, 8 weeks, one patient with ER/PR positive, HER2 negative metastatic breast cancer, PIK3CA exon 20 mutation) was 22% and the “total time on treatment” value ([10]; 150mg QW, breast cancer patient, before disease progression) was 24 weeks. The “CA15-3 level after treatment” value ([10]; 150mg QW, breast cancer patient, from 6853U/ml) was 4399 U/ml, the “reduction in CA15-3” value ([10]; 150mg QW, same breast cancer patient) was ~36% and the “duration of RECIST SD (range)” value ([10]; two patients with CRPC) was 6.5-7.5 months. The “reduction in K^trans” value [11] was 20%.
